Reference: ChEMBL document CHEMBL1687835, “Using bioluminescence to monitor treatment response in real time in mice with Mycobacterium ulcerans infection” (2011)
Calls of active or inactive are those of the source.

Key:
Mycobacterium ulcerans [1] = assay: Antimicrobial activity against Mycobacterium ulcerans Mu1059 expressing luxAB from vibrio harveyi infected BALB/c mouse assessed as reduction in foodpad CFU count after 4 weeks; format: functional, organism-based
In short: (§1)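 Preventive footpad model in female BALB/c mice: treatment started 2 weeks post-infection and was given 5 days/week for 4 weeks (RIF 10 mg/kg gavage; STR 150 mg/kg s.c.). Five mice/group were sacrificed weekly. Footpads were minced in 2 ml PBS, and serial dilutions were plated in duplicate on selective 7H11 at 32°C for 3–4 months. Detection limit was 2 CFU/footpad. Log CFU was compared with day 0 by t test or ANOVA/Dunnett.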

Mycobacterium ulcerans [2] = assay: Antimicrobial activity against wild type Mycobacterium ulcerans ATCC 19423 infected BALB/c mouse assessed as delay to time to foodpad swelling; format: functional, organism-based
Mycobacterium ulcerans [3] = assay: Antimicrobial activity against Mycobacterium ulcerans Mu1059 expressing luxAB from vibrio harveyi infected BALB/c mouse assessed as delay to time to foodpad swelling; format: functional
In short: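 Female BALB/c mice, 4 weeks old, were infected in the left hind footpad with 0.03 ml of bacterial suspension in PBS. From week 2 (lesion index 0), treatment ran for 4 weeks, 5 days/week, with drugs in water, 0.2 ml: RIF 10 mg/kg by gavage; STR or KAN 150 mg/kg subcutaneously. After treatment, 15 mice/group were scored weekly for 23 weeks; swelling was defined as lesion index 1.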

Mycobacterium ulcerans [4] = assay: Antimicrobial activity against wild type Mycobacterium ulcerans Mu1059 infected BALB/c mouse assessed as reduction in foodpad CFU count after 4 weeks
Mycobacterium ulcerans [5] = assay: Antimicrobial activity against recombinant Mycobacterium ulcerans Mu1059 expressing luxAB from vibrio harveyi infected BALB/c mouse assessed as reduction in foodpad CFU count after 1 week relative to basal level; format: functional, organism-based; in short: as §1
Mycobacterium ulcerans [6] = assay: Antimicrobial activity against recombinant Mycobacterium ulcerans Mu1059 expressing luxAB from vibrio harveyi infected BALB/c mouse assessed as reduction in foodpad CFU count after 2 weeks relative to basal level; format: functional, organism-based; in short: as §1
Mycobacterium ulcerans [7] = assay: Antimicrobial activity against recombinant Mycobacterium ulcerans Mu1059 expressing luxAB from vibrio harveyi infected BALB/c mouse assessed as reduction in foodpad relative light unit after 1 week relative to basal level; format: functional, organism-based
In short: (§2)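 Same preventive schedule, with five mice/group sacrificed weekly. Each minced footpad homogenate (in 2 ml PBS) was read by taking a 200-µl sample, adding 20 µl of 1% decanal, and measuring light for 4 s immediately on a luminometer, in duplicate. Log-transformed RLU was compared with day 0 by unpaired t test or one-way ANOVA with Dunnett's posttest (alpha 0.05).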

Mycobacterium ulcerans [8] = assay: Antimicrobial activity against recombinant Mycobacterium ulcerans Mu1059 expressing luxAB from vibrio harveyi infected BALB/c mouse assessed as reduction in foodpad relative light unit after 2 weeks relative to basal level; format: functional, organism-based; in short: as §2

NC[C@H]1O[C@H](O[C@H]2[C@H](O)[C@@H](O[C@H]3O[C@H](CO)[C@@H](O)[C@H](N)[C@H]3O)[C@H](N)C[C@@H]2N)[C@H](O)[C@@H](O)[C@@H]1O [KANAMYCIN]
Activity (Mycobacterium ulcerans [1]): inactive
Activity (Mycobacterium ulcerans [2]): inactive
Time (Mycobacterium ulcerans [3]): 3 weeks
Activity (Mycobacterium ulcerans [4]): Active

CN[C@@H]1[C@H](O[C@H]2[C@H](O[C@H]3[C@H](O)[C@@H](O)[C@H](N=C(N)N)[C@@H](O)[C@@H]3N=C(N)N)O[C@@H](C)[C@]2(O)C=O)O[C@@H](CO)[C@H](O)[C@H]1O
Activity (Mycobacterium ulcerans [5]): Active
Activity (Mycobacterium ulcerans [6]): Active
Activity (Mycobacterium ulcerans [7]): Active
Activity (Mycobacterium ulcerans [1]): Active
Activity (Mycobacterium ulcerans [2]): inactive
Activity (Mycobacterium ulcerans [8]): Active
